Experimental data of several laboratories.
Protocols differ between the studies behind these lines.
Target: Calcium/calmodulin-dependent protein kinase type 1B (PNCK, Homo sapiens, UniProt Q6P2M8)

| Compound | observed | technique | tested at | remaining binding |
| --- | --- | --- | --- | --- |
| CC1=C(C#N)C(c2ccc3c(c2)c(NC(=O)c2ccccc2C)nn3C)C(C#N)=C(C)N1 | cell-free assay | competition with immobilised ligand | 1 µM | 85% |
| O=C(c1ccc(Nc2ncc(Cl)c(-c3cc4ccccc4s3)n2)cc1)N1CCC(N2CCCC2)CC1 | binding | competition with immobilised ligand | 1 µM | 62% |
| O=C(Nc1cnc(Oc2ccc(F)cc2)nc1)N1CCc2ncccc2[C@@H]1c1ccc(F)cc1 | cell-free assay | competition with immobilised ligand | 1 µM | 100% |
| O=C(NCC1CCOCC1)c1n[nH]cc1NC(=O)c1c(F)cccc1F | binding | competition with immobilised ligand | 1 µM | 87% |
| N[C@H]1CCN(c2nccc(-c3cnn4ncccc34)n2)C1 | binding | – | 1 µM | 84% |
| COc1cnc(Nc2cccc(S(N)(=O)=O)c2)nc1N1CCN(c2ccccc2)C(=O)C1 | binding | competition with immobilised ligand | 1 µM | 83% |
| CC(=O)c1c(NS(C)(=O)=O)c2cc(-c3ccc(Cl)cc3)c(-c3ccc(Cl)cc3Cl)nc2n(C)c1=O | cell-free assay | competition with immobilised ligand | 1 µM | 100% |
| COc1ccnn2ncc(-c3ccnc(N(C)C)n3)c12 | binding | – | 1 µM | 100% |
| O=C(c1ccc(Nc2ncc(Cl)c(-c3ccc(Cl)s3)n2)cc1)N1CCC(N2CCCC2)CC1 | binding | competition with immobilised ligand | 1 µM | 56% |
| Nc1ncc2c(n1)-c1c([nH]c3ccc(C#CC4CC4)cc13)CCCC2 | binding | competition with immobilised ligand | 1 µM | 79% |
| c1cncc(-c2cccc(Nc3nccc(NC4CCCCC4)n3)c2)c1 | binding | competition with immobilised ligand | 10 µM | 53% |
| O=c1nc(-c2ccccn2)sc2ccccc12 | cell-free assay | competition with immobilised ligand | 1 µM | 56% |
| CN(C)c1nccc(-c2cnn3ncccc23)n1 | binding | – | 1 µM | 29% |
| CCCOc1ccc([C@H]2[C@H](C(=O)O)[C@@H](c3ccc4c(c3)OCO4)CN2CC(=O)Nc2c(CC)cccc2CC)cc1 | cell-free assay | competition with immobilised ligand | 1 µM | 77% |
| CN(C)c1nccc(-c2cnc3ncccn23)n1 | binding | – | 1 µM | 62% |
| O=C(c1ccc(Nc2nccc(-c3cc4ccccc4s3)n2)cc1)N1CCC(N2CCCC2)CC1 | binding | competition with immobilised ligand | 1 µM | 47% |
| c1cnn2ncc(-c3ccnc(N4CCC45COC5)n3)c2c1 | binding | – | 1 µM | 81% |
| CNC(=O)[C@@H]1CC[C@@H](n2c(-c3ccc4cnccc4c3)nc3ccc(C(=O)NCc4cccc(C(N)=O)c4)cc32)C1 | binding | competition with immobilised ligand | 1 µM | 85% |
